Assay outcomes deposited in PubChem by The Scripps Research Institute Molecular Screening Center.
A selection: hits, their analogues and other compounds. The true share with any hit is near 2.7%.
PAFAH2 inh = inhibitors of human PAFAH2; inhibition, % at 3.39 µM; Q99487; recombinant PAFAH2, FP-rhodamine activity probe, fluorescence polarization; AID 492956; 340,000 tested, 0.99% active;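 active = inhibition above the mean over all tested compounds plus 3 SD, cut at about 30% in these data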;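 note: inhibitors block probe labeling of enzyme so polarization drops; 0% = enzyme with DMSO and 100% = wells lacking PAFAH2 protein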
PAFAH1B3 FP inh = blocks human PAF acetylhydrolase 1B catalytic subunit 3. Q15102. recombinant PAFAH1B3, FP-rhodamine probe, fluorescence polarization. inhibition, % at 3.39 µM. 340,000 tested, 0.28% active;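 active = inhibition above the screen-wide average of all tested compounds plus 3 SD, cut at about 25% in these data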;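 note: 0% = enzyme with DMSO only and 100% = wells lacking PAFAH1B3 protein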
ARFGAP1 inh = inhibits rat ARF GTPase activating protein 1 | AID 651572 | 360,000 tested, 0.26% active | inhibition, % at 16.5 µM | Arfgap1-stimulated ARF1 GTP hydrolysis, GDP FP detection;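 active = inhibition above a per-plate limit, mean inhibition of low control wells plus 3 SD, cut at about 25% in these data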;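 note: 0% = DMSO wells with enzyme and 100% = wells lacking Arfgap1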
Target sequence (Q62848 1-136 limits assumed): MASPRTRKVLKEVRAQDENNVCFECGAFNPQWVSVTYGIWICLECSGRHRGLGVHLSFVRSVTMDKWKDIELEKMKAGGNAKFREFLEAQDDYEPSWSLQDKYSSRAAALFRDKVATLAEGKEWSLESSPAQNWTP
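Replicates: Single well per compound | Assay system: Truncated rat Arfgap1 GAP domain | Control set: No-Arfgap1 wells (100%) versus DMSO full-reaction wells (0%) | Times: Enzyme reaction 120 min at 25 °C after 20 min preincubation | Reagent: Human ARF1(Δ1-17)-GTP substrate | Measured by: Tracer-displacement fluorescence polarization with EDTA stop, 620/688 nm | Measure: Percent inhibition of Arfgap1-stimulated GTP hydrolysis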
ASAP1 GAP inh = inhibitors of human ASAP1 ArfGAP activity. Q9ULH1. ASAP1-stimulated ARF1 GTP hydrolysis, GDP FP detection. inhibition, % at 16.5 µM. 360,000 tested, 0.19% active; in the data active = inhibition above about 25%;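 note: 0% = vehicle with enzyme and substrate and 100% = no enzyme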
PAFAH1B2 FP inh = PAFAH1B2 (human) inhibition; 340,000 tested, 1.2% active; P68402; recombinant PAFAH1B2, FP-rhodamine activity probe, fluorescence polarization; inhibition, % at 3.39 µM;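 active = inhibition above the mean of all tested compounds plus 3 SD, cut at about 24% in these data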;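 note: 0% = enzyme with DMSO and 100% = wells lacking PAFAH1B2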
pPAFAH FP inh = inhibitors of human plasma PAF acetylhydrolase (pPAFAH); recombinant pPAFAH, FP-rhodamine probe fluorescence polarization; Q13093; inhibition, % at 3.39 µM; 330,000 tested, 1.5% active;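 active = inhibition above the mean inhibition across the screen plus 3 SD, cut at about 25% in these data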;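 note: inhibitors block binding of the rhodamine activity-based probe so polarization drops; 0% = enzyme with DMSO and 100% = wells lacking pPAFAH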
Target sequence (Q13093 whole entry, looked up): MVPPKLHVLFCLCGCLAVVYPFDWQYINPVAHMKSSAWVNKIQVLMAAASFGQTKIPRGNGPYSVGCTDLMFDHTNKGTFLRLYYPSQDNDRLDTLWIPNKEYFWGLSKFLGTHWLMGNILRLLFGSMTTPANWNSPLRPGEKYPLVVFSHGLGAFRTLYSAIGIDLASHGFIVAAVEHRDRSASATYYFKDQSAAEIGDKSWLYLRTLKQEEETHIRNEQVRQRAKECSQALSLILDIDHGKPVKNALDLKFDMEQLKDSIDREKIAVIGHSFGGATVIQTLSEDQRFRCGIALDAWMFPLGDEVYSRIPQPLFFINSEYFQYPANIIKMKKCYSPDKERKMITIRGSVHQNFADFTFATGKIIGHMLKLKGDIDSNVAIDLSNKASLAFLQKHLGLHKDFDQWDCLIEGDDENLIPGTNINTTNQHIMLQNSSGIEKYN
PAFAH2 confirm = PAFAH2 (human) inhibition, confirmed | 2,300 tested, 65% active | shares compounds with PAFAH2 inh | inhibition, % at 3.39 µM | recombinant PAFAH2, FP-rhodamine activity probe, fluorescence polarization;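 active = mean inhibition over three repeats above a set limit taken from the earlier primary screen, cut at about 30% in these data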;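 note: inhibitor blocks binding of rhodamine activity probe so polarization falls; 0% = enzyme with DMSO and 100% = wells lacking PAFAH2 protein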
Active calls of the source: *; x = no result given.

SMILES | PAFAH2 inh | PAFAH1B3 FP inh | ARFGAP1 inh | ASAP1 GAP inh | PAFAH1B2 FP inh | pPAFAH FP inh | PAFAH2 confirm
CC(C)(CC(=O)OCC(=O)Nc1ccccc1F)CC1=NS(=O)(=O)c2ccccc2N1 | 30.9* | 1.3 | -13.0 | 4.8 | -6.8 | 0.0 | 27.7
CC(C)(C)c1ccc(C(=O)N2CCC2(C)C(=O)NCc2ccc3c(c2)OCO3)cc1 (stereo not drawn) | x | x | -4.0 | -16.0 | x | x | x
CCOc1ccc(C(=O)OCn2nnc3ccccc3c2=O)cc1OC | 63.0* | 8.7 | -1.2 | -2.4 | 0.6 | 1.4 | 51.7*
CC(C)(C)c1ccc(C(=O)NCCC(=O)N2CCCC2)cc1 | -0.6 | -2.4 | -0.5 | -7.8 | 6.5 | 3.5 | x
O=C(COC(=O)CCCN1C(=O)c2cccc3cccc(c23)C1=O)Nc1cccc(Br)c1 | 56.2* | 3.8 | 5.4 | 11.6 | 6.5 | 13.2 | 24.5
Nc1cc(Cl)ccc1C(=O)OCC(=O)NC1CCCCC1 | 32.6* | 9.0 | 10.3 | -4.5 | -1.5 | -2.5 | 30.8*
Cc1ccc(N2CCN(C(=O)CNS(=O)(=O)c3ccc(Br)s3)CC2C)cc1 (stereo not drawn) | 35.9* | 5.1 | 6.5 | 1.9 | 11.5 | 2.9 | 23.7
CN1CCC(=O)N(CCSc2ccccc2)CC1 | 2.1 | 9.3 | 12.8 | 9.0 | 1.8 | 16.5 | x
O=Cc1ccc(C(=O)OCC(=O)NCc2ccco2)cc1 | 19.6 | 2.0 | 3.6 | -19.5 | -0.9 | -4.6 | x
O=C1CC(=O)Nc2cc(S(=O)(=O)N3CCOc4ccc(Cl)cc43)ccc2N1 | 45.2* | -2.0 | 1.4 | -1.6 | 1.9 | -1.6 | 39.8*
Cc1nc(S/C(=C/c2ccc(-c3cccc(Cl)c3)o2)C(=O)O)n[nH]1 | 46.4* | 6.1 | 6.0 | -6.4 | 20.8 | 5.8 | 31.9*
COc1cc(N)c2ncccc2c1SC | x | x | -5.7 | -12.9 | x | x | x
C[C@H]1CN([C@@H](C)CO)C(=O)c2cc(Br)cnc2O[C@H]1CN(C)C(=O)C1CCC1 | x | x | -0.3 | -6.1 | x | x | x
COc1ccc(OC)c(NC(=O)COC(=O)c2ccc(OC)c(S(=O)(=O)N3CCOCC3)c2)c1 | 12.7 | 11.6 | -1.3 | 0.8 | 4.9 | 0.3 | x
CCCCCOC(=O)C1=C(C)NC(=O)NC1c1ccc2c(c1)OCO2 (stereo not drawn) | 8.2 | 2.4 | -3.8 | -1.3 | 8.8 | 4.8 | x
O=C1CSC(=S)N1c1ccc(F)cc1 | x | x | x | x | x | 1.6 | x
C=Cc1ccc(Cn2c(C)c(C(=O)NCCC#N)sc2=O)cc1 | x | x | -8.6 | -9.4 | x | x | x
Cc1cccc(NC(=O)COC(=O)c2n[nH]c3ccccc23)c1C | 58.7* | 3.8 | -0.1 | 0.1 | -0.7 | -4.7 | 46.0*
O=C(COC(=O)c1ccc(Br)cc1)NC1CCCC1 | 67.3* | 3.9 | 6.7 | 9.9 | -0.8 | 18.5 | 69.1*
Cc1nc(NC(=O)COC(=O)c2cccs2)c(Cl)cc1Cl | 42.8* | 2.0 | 1.6 | 0.5 | 2.0 | x | 29.0
Cc1ccc(NC(=O)COC(=O)C2C3CC4OC(=O)C2C4C3)cc1 (stereo not drawn) | 55.2* | 3.5 | 3.6 | 12.2 | 2.1 | -3.1 | 55.0*
O=C(O)c1ccc(/C=C2\SC(=S)N(NC(=O)c3ccccc3)C2=O)cc1 | -13.2 | -0.9 | -3.2 | 3.6 | -4.8 | 5.1 | x
O=C1CCCC2=C1C(c1ccc(Br)cc1)c1c([nH]c(=S)[nH]c1=O)N2 (stereo not drawn) | -6.3 | -3.6 | -6.7 | 0.6 | -0.9 | 2.3 | x
O=S(=O)(NCCCNS(=O)(=O)c1c(F)cccc1F)c1ccc2c(c1)OCCO2 | -4.6 | 16.4 | 9.5 | 8.9 | 4.9 | 4.1 | x
C[C@@H]1C=CCCO[C@]12C(=O)N(Cc1ccc(F)cc1)c1ccccc12 | x | x | -4.4 | -11.6 | x | x | x
SMILES | PAFAH2 inh | PAFAH1B3 FP inh | ARFGAP1 inh | ASAP1 GAP inh | PAFAH1B2 FP inh | pPAFAH FP inh | PAFAH2 confirm
COc1ccc(C(=O)OCC(=O)c2ccc(F)cc2)cc1OC | 60.3* | -0.5 | 4.3 | 0.8 | 2.4 | 2.2 | 57.4*
O=C(OCCN=C1NS(=O)(=O)c2ccccc21)c1cccs1 | 37.9* | 10.2 | 10.1 | 6.8 | 4.7 | 3.5 | 11.2
COc1cc(/C=C/C(=O)OCC(=O)N2CC3(C)CC2CC(C)(C)C3)ccc1O (stereo not drawn) | 42.2* | -6.3 | -11.0 | 7.1 | 11.6 | 5.5 | 19.9
Cc1cccc(C(=O)Nc2cc(Cl)ccc2-n2cncn2)c1[N+](=O)[O-] | 39.3* | 1.1 | -1.6 | 0.1 | 1.5 | 7.8 | 31.1*
CCCCc1c(-c2ccccc2OC)ncn1Cc1cccc(F)c1F | x | x | -3.1 | 2.9 | x | x | x
O=C(Nc1cccc(C(=O)N2CCCCC2)c1)C1CCCCC1 | -6.4 | 14.4 | 5.1 | 3.5 | 8.8 | x | x
CCCCC1=NN2C(=N)CC(=O)N=C2S1 | 33.4* | 5.6 | 6.0 | 2.2 | -0.3 | 7.2 | 6.1
Cc1cccc(NC(=O)COC(=O)c2cccs2)c1C | 68.5* | -1.2 | 10.9 | 3.6 | 6.1 | 3.6 | 55.9*
CC(/C=C1\SC(=S)N(NC(=O)c2ccccc2C)C1=O)=C\c1ccccc1 | -4.2 | 1.9 | -3.6 | -1.6 | 0.8 | -4.1 | x
O=C(COC(=O)C1CCC(=O)N1)Nc1cccc([N+](=O)[O-])c1 (stereo not drawn) | -9.9 | 10.7 | 3.3 | 10.6 | 4.0 | -1.4 | x
Cc1cc(=O)[nH]c(SCc2cccc3ccccc23)n1 | 35.5* | 8.0 | 6.0 | -1.7 | 3.9 | 0.0 | 24.7
Cc1ccc(S(=O)(=O)N(C)C)cc1NC(=O)COC(=O)c1ccc2c(c1)OCO2 | 60.1* | -2.9 | 14.1 | -4.5 | 1.9 | -0.1 | 51.6*
COc1ccc(C(=O)NC(=S)NNC(=O)c2ccco2)cc1 | -8.3 | 2.9 | 2.7 | 11.2 | 4.3 | -1.4 | x
COc1cc(/C=C/C(=O)OCC(=O)Nc2ccc(C)c(S(=O)(=O)N3CCCCC3)c2)ccc1O | 66.6* | 5.2 | 7.4 | 1.6 | 2.4 | 10.8 | 73.3*
Cc1cccc(/C=C(\C(=O)O)c2ccc(S(=O)(=O)N3CCCC3)s2)c1 | 4.1 | -2.6 | -1.6 | -5.7 | -2.4 | 13.4 | x
CC/C(=N/OC(=O)c1cccc(C)c1)C(=O)c1cccs1 | 37.2* | 1.5 | 11.7 | -6.6 | 2.5 | 5.3 | 26.6
Cc1sc2ncnc(SCC(=O)N3CCCC3=O)c2c1C | 81.0* | 6.9 | 2.6 | 10.7 | 9.2 | 0.2 | 82.5*
Cc1nccn1-c1ccc(NC(=O)[C@@H](Cc2ccccc2)NC(=O)[C@H]2O[C@@H](n3ccc(=O)[nH]c3=O)[C@H](O)[C@@H]2O)cc1 | x | x | -10.0 | 9.8 | x | x | x
CC1Cc2ccccc2N1S(=O)(=O)c1cccc(C(=O)NC2CC2)c1 (stereo not drawn) | 12.0 | -2.7 | -9.7 | -0.8 | 5.5 | 1.0 | x
Cc1ccccc1/C=C1\SC(=S)N(/N=C/c2cc([N+](=O)[O-])ccc2O)C1=O | 31.9* | 5.3 | -1.3 | 3.5 | 13.4 | 7.5 | 15.7
